Measurements reported in PubChem BioAssay AID463171 (The Scripps Research Institute Molecular Screening Center, 2010).
Active and inactive are the calls of the source.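 How the source made its calls: active means p27 reporter light at least 10 times the solvent-only level, showing blocked p27 breakdown; inactive means ratio under 10.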

Target: Cyclin-dependent kinase inhibitor 1B (Homo sapiens) (UniProt P46527)
Test: inhibitors of p27 turnover in HeLa cells, late-stage follow-up, counter-screen for Wee1 degradation inhibitor project, cell-based, luminescence, p27-luciferase fusion, powder samples (AID 463171)
Settings: HeLa p27-luciferase fusion stability, at 0.1 µM, hits give high values
Method in brief: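 Assay system: human HeLa cells transiently expressing a p27-luciferase fusion reporter / Incubation: compound exposure 20 h at 37 °C, cells 48 h post-transfection / Repeats: quadruplicate wells / Evaluation: mean fold change in luminescence relative to DMSO vehicle wells / Technique: luminescence after addition of Brite-lite luciferase reagent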

Chain of Cyclin-dependent kinase inhibitor 1B (Homo sapiens) (P46527 whole entry, looked up, the tested form may be a part): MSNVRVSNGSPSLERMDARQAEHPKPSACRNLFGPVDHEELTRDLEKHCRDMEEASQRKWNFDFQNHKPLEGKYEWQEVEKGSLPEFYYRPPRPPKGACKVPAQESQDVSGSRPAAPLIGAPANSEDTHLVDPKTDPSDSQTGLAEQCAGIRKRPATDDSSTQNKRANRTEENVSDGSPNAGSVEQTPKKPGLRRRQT

fold change	Compound
4.61 (inactive)	O=[N+]([O-])c1cccc2[nH]c(CNc3nc(N4CCOCC4)nc4c3ncn4-c3ccsc3)nc12
3.13 (inactive)	c1ccc2[nH]c(CNc3nc(N4CCOCC4)nc4c3ncn4-c3ccsc3)nc2c1
